A selection: hits, their analogues and other compounds. The true share with any hit is near 0.28%.
TNAP inh noacc: human TNAP enzyme inhibitors, primary screen, biochemical, luminescent, no phosphate acceptor, uHTS. Alkaline phosphatase, tissue-nonspecific isozyme (Homo sapiens), P05186. purified TNAP, CDP-star luminescence, 30 min. inhibition, % at 20 µM. 0.26% of 200,000 active. AID 1012, 2008;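 active = tissue-nonspecific alkaline phosphatase inhibition above about 50% at 20 µM in the single-dose screen, limit read from the data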;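 also: 0% = DMSO negative control and 100% = EDTA positive control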
Target sequence (P05186 whole entry, looked up): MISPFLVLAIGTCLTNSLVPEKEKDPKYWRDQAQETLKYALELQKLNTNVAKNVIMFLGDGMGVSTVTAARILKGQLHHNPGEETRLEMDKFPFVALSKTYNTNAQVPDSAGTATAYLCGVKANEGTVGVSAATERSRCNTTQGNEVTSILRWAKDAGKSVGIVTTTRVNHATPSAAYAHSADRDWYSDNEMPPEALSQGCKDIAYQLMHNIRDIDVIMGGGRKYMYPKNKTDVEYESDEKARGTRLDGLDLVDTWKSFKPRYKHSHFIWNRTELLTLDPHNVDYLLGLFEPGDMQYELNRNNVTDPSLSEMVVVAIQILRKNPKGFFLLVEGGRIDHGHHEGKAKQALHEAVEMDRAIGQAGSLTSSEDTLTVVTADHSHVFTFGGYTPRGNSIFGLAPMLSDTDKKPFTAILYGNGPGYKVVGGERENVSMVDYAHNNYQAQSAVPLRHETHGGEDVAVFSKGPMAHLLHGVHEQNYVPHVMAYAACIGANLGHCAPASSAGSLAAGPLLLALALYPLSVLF
TNAP act hi DEA: TNAP activators at high phosphate acceptor level, primary screen, biochemical, luminescence, uHTS. Alkaline phosphatase, tissue-nonspecific isozyme (Homo sapiens), P05186. purified TNAP, CDP-star luminescence, 1 M DEA, 30 min; active compounds read high; 0 = EDTA background, 1 = DMSO-only activity. activation factor at 20 µM. 200,000 tested, under 10 active;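 active = activation factor at least 2 at 20 µM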
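Test system – human TNAP · Doses – 20 µM single point · Incubation – 30 min, room temperature · Signal – luminescent substrate turnover signal · Read-out basis – activation factor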
Biofilm kill mix: clotrimazole potentiators killing C. albicans biofilm, primary screen, 4-compound mixtures; 0.02% of 120,000 active; inhibition, % at 7.6 µM; AID 1242, 2008; C. albicans biofilm persisters + clotrimazole, fluorescence viability; primary screen in compound mixtures of four per well;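 also: compounds exposed to preformed 24 h biofilms for 48 h; 0% = untreated biofilm control and 100% = clotrimazole plus chlorhexidine kill blank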
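Incubation: 24 h biofilm formation, then 48 h compound exposure, 37 °C | Material: C. albicans biofilms | Buffer or medium: RPMI/MOPS medium, pH 7.0 | Measured by: 2-h Alamar Blue fluorescence, 535/590 nm excitation/emission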
TNAP inh hi DEA: human TNAP enzyme inhibitors, primary screen, biochemical, luminescent, high phosphate acceptor level, uHTS; Alkaline phosphatase, tissue-nonspecific isozyme (Homo sapiens), P05186; purified TNAP, CDP-star luminescence, 1 M DEA; inhibition, % at 20 µM; 0.03% of 200,000 active; AID 1135, 2008;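 active = over 50% inhibition of tissue-nonspecific alkaline phosphatase at 20 µM in the single-dose screen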;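 also: plate controls were DMSO wells for no effect and EDTA-quenched wells as full inhibition for full effect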
* hit, by the source's call.

`COc1ccc(N2CCN(C(=O)CSc3nnc(NC(=O)C4CC4)s3)CC2)cc1` gave TNAP inh noacc -8.6, TNAP act hi DEA 1.1, Biofilm kill mix 26.6 and TNAP inh hi DEA -6.3.
`Cc1ccc(C(=O)N/N=C/c2ccc3c(c2)OCO3)o1` gave TNAP inh noacc -6.5, TNAP act hi DEA 1, Biofilm kill mix 13.1 and TNAP inh hi DEA -2.0.
For Oc1ccc(-c2nc3ccc4ccccc4c3c3c2CCC3)cc1O the results were TNAP inh noacc 50.5*, TNAP act hi DEA 0.8, Biofilm kill mix 17.3 and TNAP inh hi DEA 20.9.
For CCOc1ccc(N(C(=O)c2cnccn2)C(C(=O)NC2CCCCC2)c2ccc(O)cc2)cc1 (centres undefined) the results were TNAP inh noacc -6.8, TNAP act hi DEA 1.1, Biofilm kill mix 24.0 and TNAP inh hi DEA -5.0.
`O=C1CN(C(=O)CNC(=O)c2ccccc2Cl)c2ccccc2N1` gave TNAP inh noacc -2.5, TNAP act hi DEA 1, Biofilm kill mix 12.1 and TNAP inh hi DEA 2.9.
For CC(C)c1ccc(C(=O)NC(=S)Nc2ccc3[nH]c(=O)[nH]c3c2)cc1 the results were Biofilm kill mix 13.0.
For O=C1Nc2ccccc2N(O)N1c1cc(-c2ccc(Cl)cc2)[nH]n1 the results were TNAP inh noacc 62.8*, TNAP act hi DEA 1, Biofilm kill mix -1.4 and TNAP inh hi DEA -2.2.
`O=C1c2c(O)cc(O)cc2O[C@H](c2ccc(O)c(O)c2)[C@@H]1O` gave TNAP inh noacc 69.8*, TNAP act hi DEA 0.9 and TNAP inh hi DEA 7.5.
For O=C(N/N=C/c1ccc(O)cc1)c1cc(-c2ccc3c(c2)OCO3)n[nH]1 the results were TNAP inh noacc 91.0*, TNAP act hi DEA 1, Biofilm kill mix 25.5 and TNAP inh hi DEA 0.8.
For O=C(O)CCN1C(=O)CC(N2C(=O)/C(=C/c3ccc(Cl)cc3)SC2=S)C1=O (centres undefined) the results were TNAP inh noacc 63.5*, TNAP act hi DEA 1, Biofilm kill mix 17.2 and TNAP inh hi DEA 4.1.
For Cc1nn(-c2ccccc2)c(N2CCCC2)c1/C=N/NC(=S)Nc1ccccc1F the results were TNAP inh noacc -11.7, TNAP act hi DEA 0.9, Biofilm kill mix 17.7 and TNAP inh hi DEA 7.0.
`O=c1cc(-c2ccc([N+](=O)[O-])cc2)nc2cc(-c3ccc(Cl)cc3)[nH]n12` gave TNAP inh noacc 51.4*, TNAP act hi DEA 1, Biofilm kill mix 11.2 and TNAP inh hi DEA 3.3.
For COc1ccc(-c2cc(C(=O)O)nc3ccc4ccccc4c23)cc1OC the results were TNAP inh noacc -19.5, TNAP act hi DEA 1.1, Biofilm kill mix 5.7 and TNAP inh hi DEA -6.9.
For CN(C)c1ccc(/C=C(\Cl)c2nc3ccccc3s2)cc1 the results were TNAP inh noacc 17.7, TNAP act hi DEA 0.9, Biofilm kill mix 19.0 and TNAP inh hi DEA 14.7.
CC1(C)CC(=O)C(CC(=O)Nc2cc(C(F)(F)F)ccc2Cl)C(=O)C1 was read as TNAP inh noacc 52.3*, TNAP act hi DEA 0.6, Biofilm kill mix 5.8 and TNAP inh hi DEA 35.3.
Screening CC1=NN(c2ccccc2)C(=O)/C1=C/C=C/C=C/N(C)C returned TNAP inh noacc 36.4, TNAP act hi DEA 0.4, Biofilm kill mix 18.2 and TNAP inh hi DEA 55.1*.
Screening O=C(NCCCN1CCCC1=O)c1ccc(Cl)c(Cl)c1 returned TNAP inh noacc -3.4, TNAP act hi DEA 1, Biofilm kill mix 8.2 and TNAP inh hi DEA 3.3.
Screening O=c1cc(-c2ccccc2)nc2cc(-c3ccco3)[nH]n12 returned Biofilm kill mix 22.4.
`COc1ccc(Br)cc1CN1CCN(C(=O)c2ccc(F)cc2)CC1` gave TNAP inh noacc -7.7, TNAP act hi DEA 1.1, Biofilm kill mix 22.9 and TNAP inh hi DEA -7.6.
For COc1ccc(C(=O)N2CCN(Cc3cn[nH]c3-c3ccc(OC)cc3F)CC2)cc1 the results were TNAP inh noacc 81.9*, TNAP act hi DEA 1, Biofilm kill mix 15.3 and TNAP inh hi DEA -3.8.
`O=C(N/N=C/c1cccc([N+](=O)[O-])c1)c1cc(-c2ccc3c(c2)OCO3)n[nH]1` gave Biofilm kill mix 7.2.
`Nc1nc(SCC(=O)Nc2ccc(S(N)(=O)=O)cc2)n[nH]1` gave TNAP inh noacc 63.7*, TNAP act hi DEA 1, Biofilm kill mix 12.8 and TNAP inh hi DEA 2.2.
Screening COc1ccc(OC)c(/C=N/NC(=O)CCc2ccc(O)c(O)c2)c1 returned TNAP inh noacc 61.6*, TNAP act hi DEA 0.9, Biofilm kill mix 11.1 and TNAP inh hi DEA 13.8.
For O=c1c2ccccc2cnn1Cc1n[nH]c(=S)n1-c1cc(Cl)cc(Cl)c1 the results were TNAP inh noacc 61.0*, TNAP act hi DEA 0.9, Biofilm kill mix 5.0 and TNAP inh hi DEA 6.6.
COc1ccc(-c2[nH]ncc2CNCc2cc(C)n(C)n2)c(F)c1 was read as TNAP inh noacc 68.3*, TNAP act hi DEA 1.1, Biofilm kill mix 8.3 and TNAP inh hi DEA -6.6.
COc1cc(OC)cc(-c2cc(N3C(=O)Nc4ccccc4N3O)n[nH]2)c1 was read as TNAP inh noacc -18.7, TNAP act hi DEA 1, Biofilm kill mix 7.5 and TNAP inh hi DEA -1.6.
CC1=NN(c2ccc(C)cc2)C(=O)/C1=C\C=C\c1ccccc1 was read as TNAP inh noacc 5.3, TNAP act hi DEA 1, Biofilm kill mix 8.1 and TNAP inh hi DEA 3.3.
Screening Cc1ncc(N=Nc2ccc(F)cc2)c(-c2ccc(Cl)cc2)n1 returned TNAP inh noacc -8.5, TNAP act hi DEA 1 and TNAP inh hi DEA 4.3.
For COc1ccc(OC)c(/C=N/NC(=O)CCc2c(C)n[nH]c2C)c1 the results were Biofilm kill mix 8.3.
For COc1ccc(-c2[nH]ncc2CNCCn2cccn2)c(F)c1 the results were TNAP inh noacc 85.3*, TNAP act hi DEA 1, Biofilm kill mix 2.7 and TNAP inh hi DEA -4.5.
`O=C(/C=C/c1ccc(O)c(O)c1)c1ccc(S(=O)(=O)N2CCCCCC2)cc1` gave TNAP inh noacc 57.3*, TNAP act hi DEA 0.6, Biofilm kill mix 0.7 and TNAP inh hi DEA 43.3.
For COC(=O)Cc1cc(=O)[nH]c(Nc2nc3ccccc3o2)n1 the results were TNAP inh noacc 74.6*, TNAP act hi DEA 1 and TNAP inh hi DEA -4.1.
O=C(N/N=C/c1ccccc1)c1cc(-c2ccc3c(c2)OCO3)n[nH]1 was read as TNAP inh noacc 65.6*, TNAP act hi DEA 0.9, Biofilm kill mix -13.3 and TNAP inh hi DEA 6.2.
O=C(N/N=C/c1cccc(O)c1)c1cc(-c2ccc3c(c2)OCO3)n[nH]1 was read as TNAP inh noacc 95.0*, TNAP act hi DEA 0.8, Biofilm kill mix 13.5 and TNAP inh hi DEA 16.2.
Screening O=[N+]([O-])c1cccnc1N1CCC(c2cc(-c3ccc(Cl)cc3)n[nH]2)CC1 returned TNAP inh noacc 50.2*, TNAP act hi DEA 1 and TNAP inh hi DEA 3.2.
`O=C(O)C1CN(c2ncccc2[N+](=O)[O-])C1` gave TNAP inh noacc -2.5, TNAP act hi DEA 1, Biofilm kill mix 6.6 and TNAP inh hi DEA -1.7.
